In brackets after ≈: the same amount, converted by molar mass.
How the values were obtained:
Format in all cases: functional
[1] = tested on: Streptococcus pneumoniae; assay: Antibacterial activity against Streptococcus pneumoniae W001 harboring wild-type parC and gyrA genes
[2] = tested on: Streptococcus pneumoniae; assay: Antibacterial activity against Streptococcus pneumoniae W002 harboring wild-type parC and gyrA genes
[3] = tested on: Streptococcus pneumoniae; assay: Antibacterial activity against Streptococcus pneumoniae S001 harboring parC Asp83Asn mutant and wild-type gyrA genes
[4] = tested on: Streptococcus pneumoniae; assay: Antibacterial activity against Streptococcus pneumoniae S002 harboring parC Ser79Phe mutant and wild-type gyrA genes
[5] = tested on: Streptococcus pneumoniae; assay: Antibacterial activity against Streptococcus pneumoniae S003 harboring wild-type parC and gyrA Ser81Phe mutant genes
[6] = tested on: Streptococcus pneumoniae; assay: Antibacterial activity against Streptococcus pneumoniae S004 harboring wild-type parC and gyrA Gly85Asn mutant genes
[7] = tested on: Streptococcus pneumoniae; assay: Antibacterial activity against Streptococcus pneumoniae D001 harboring parC Ser79Phe and gyrA Gly85Lys mutant genes
[8] = tested on: Streptococcus pneumoniae; assay: Antibacterial activity against Streptococcus pneumoniae D002 harboring parC Ser79Phe and gyrA Ser81Phe mutant genes
[9] = tested on: Streptococcus pneumoniae; assay: Antibacterial activity against Streptococcus pneumoniae W001 harboring wild-type parC and gyrA genes assessed as mutation prevention concentration after 48 hrs
In short: (§1)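 A 200 μl culture at 10 log10 CFU/ml was spread on Mueller-Hinton II agar with 5% sheep blood containing drug at a range of concentrations, then incubated at 37°C in 5% CO2. MPC was taken as the lowest concentration preventing colony formation after 48 h. Determinations were done in duplicate.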

[10] = tested on: Streptococcus pneumoniae; assay: Antibacterial activity against Streptococcus pneumoniae W002 harboring wild-type parC and gyrA genes assessed as mutation prevention concentration after 48 hrs; in short: as §1
[11] = tested on: Streptococcus pneumoniae; assay: Antibacterial activity against Streptococcus pneumoniae S001 harboring parC Asp83Asn mutant and wild-type gyrA genes assessed as mutation prevention concentration after 48 hrs; in short: as §1
[12] = tested on: Streptococcus pneumoniae; assay: Antibacterial activity against Streptococcus pneumoniae S002 harboring parC Ser79Phe mutant and wild-type gyrA genes assessed as mutation prevention concentration after 48 hrs; in short: as §1
[13] = tested on: Streptococcus pneumoniae; assay: Antibacterial activity against Streptococcus pneumoniae S003 harboring wild-type parC and gyrA Ser81Phe mutant genes assessed as mutation prevention concentration after 48 hrs; in short: as §1
[14] = tested on: Streptococcus pneumoniae; assay: Antibacterial activity against Streptococcus pneumoniae S004 harboring wild-type parC and gyrA Gly85Asn mutant genes assessed as mutation prevention concentration after 48 hrs; in short: as §1
[15] = tested on: Streptococcus pneumoniae; assay: Antibacterial activity against Streptococcus pneumoniae D001 harboring parC Ser79Phe and gyrA Gly85Lys mutant genes assessed as mutation prevention concentration after 48 hrs; in short: as §1
[16] = tested on: Streptococcus pneumoniae; assay: Antibacterial activity against Streptococcus pneumoniae D002 harboring parC Ser79Phe and gyrA Ser81Phe mutant genes assessed as mutation prevention concentration after 48 hrs; in short: as §1
[17] = tested on: Streptococcus pneumoniae; assay: Antibacterial activity against Streptococcus pneumoniae W001
[18] = tested on: Streptococcus pneumoniae; assay: Antibacterial activity against Streptococcus pneumoniae W002
[19] = tested on: Streptococcus pneumoniae; assay: Antibacterial activity against Streptococcus pneumoniae S001
[20] = tested on: Streptococcus pneumoniae; assay: Antibacterial activity against Streptococcus pneumoniae S002
[21] = tested on: Streptococcus pneumoniae; assay: Antibacterial activity against Streptococcus pneumoniae S003
[22] = tested on: Streptococcus pneumoniae; assay: Antibacterial activity against Streptococcus pneumoniae S004
[23] = tested on: Streptococcus pneumoniae; assay: Antibacterial activity against Streptococcus pneumoniae D001
[24] = tested on: Streptococcus pneumoniae; assay: Antibacterial activity against Streptococcus pneumoniae D002
[25] = tested on: Streptococcus pneumoniae; assay: Antibacterial activity against Streptococcus pneumoniae W001 assessed as resistant isolates with ParC79 mutation in quinolone resistance-determining regions
In short: (§2)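 Up to eight colonies per plate were grown individually, and genomic DNA was screened for ParC Ser79/Asp83 and GyrA Ser81/Gly85 changes by PCR-melting curve analysis with labelled hybridization probes. Sequences were confirmed by direct sequencing.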

[26] = tested on: Streptococcus pneumoniae; assay: Antibacterial activity against Streptococcus pneumoniae W002 assessed as resistant isolates with ParC79 mutation in quinolone resistance-determining regions; in short: as §2
[27] = tested on: Streptococcus pneumoniae; assay: Antibacterial activity against Streptococcus pneumoniae S001 assessed as resistant isolates with ParC79 mutation in quinolone resistance-determining regions; in short: as §2
[28] = tested on: Streptococcus pneumoniae; assay: Antibacterial activity against Streptococcus pneumoniae S003 assessed as resistant isolates with ParC79 mutation in quinolone resistance-determining regions; in short: as §2
[29] = tested on: Streptococcus pneumoniae; assay: Antibacterial activity against Streptococcus pneumoniae S004 assessed as resistant isolates with ParC79 mutation in quinolone resistance-determining regions; in short: as §2
[30] = tested on: Streptococcus pneumoniae; assay: Antibacterial activity against Streptococcus pneumoniae W001 assessed as resistant isolates with ParC83 mutation in quinolone resistance-determining regions; in short: as §2
[31] = tested on: Streptococcus pneumoniae; assay: Antibacterial activity against Streptococcus pneumoniae W002 assessed as resistant isolates with ParC83 mutation in quinolone resistance-determining regions; in short: as §2
[32] = tested on: Streptococcus pneumoniae; assay: Antibacterial activity against Streptococcus pneumoniae S002 assessed as resistant isolates with ParC83 mutation in quinolone resistance-determining regions; in short: as §2
[33] = tested on: Streptococcus pneumoniae; assay: Antibacterial activity against Streptococcus pneumoniae S003 assessed as resistant isolates with ParC83 mutation in quinolone resistance-determining regions; in short: as §2
[34] = tested on: Streptococcus pneumoniae; assay: Antibacterial activity against Streptococcus pneumoniae S004 assessed as resistant isolates with ParC83 mutation in quinolone resistance-determining regions; in short: as §2
[35] = tested on: Streptococcus pneumoniae; assay: Antibacterial activity against Streptococcus pneumoniae D002 assessed as resistant isolates with ParC83 mutation in quinolone resistance-determining regions; in short: as §2
[36] = tested on: Streptococcus pneumoniae; assay: Antibacterial activity against Streptococcus pneumoniae W001 assessed as resistant isolates with GyrA81 mutation in quinolone resistance-determining regions; in short: as §2
[37] = tested on: Streptococcus pneumoniae; assay: Antibacterial activity against Streptococcus pneumoniae W002 assessed as resistant isolates with GyrA81 mutation in quinolone resistance-determining regions; in short: as §2
[38] = tested on: Streptococcus pneumoniae; assay: Antibacterial activity against Streptococcus pneumoniae S001 assessed as resistant isolates with GyrA81 mutation in quinolone resistance-determining regions; in short: as §2
[39] = tested on: Streptococcus pneumoniae; assay: Antibacterial activity against Streptococcus pneumoniae S002 assessed as resistant isolates with GyrA81 mutation in quinolone resistance-determining regions; in short: as §2
[40] = tested on: Streptococcus pneumoniae; assay: Antibacterial activity against Streptococcus pneumoniae D001 assessed as resistant isolates with GyrA81 mutation in quinolone resistance-determining regions; in short: as §2
[41] = tested on: Streptococcus pneumoniae; assay: Antibacterial activity against Streptococcus pneumoniae W001 assessed as resistant isolates with GyrA85 mutation in quinolone resistance-determining regions; in short: as §2
[42] = tested on: Streptococcus pneumoniae; assay: Antibacterial activity against Streptococcus pneumoniae W002 assessed as resistant isolates with GyrA85 mutation in quinolone resistance-determining regions; in short: as §2
[43] = tested on: Streptococcus pneumoniae; assay: Antibacterial activity against Streptococcus pneumoniae S001 assessed as resistant isolates with GyrA85 mutation in quinolone resistance-determining regions; in short: as §2
[44] = tested on: Streptococcus pneumoniae; assay: Antibacterial activity against Streptococcus pneumoniae S002 assessed as resistant isolates with GyrA85 mutation in quinolone resistance-determining regions; in short: as §2
[45] = tested on: Streptococcus pneumoniae; assay: Antibacterial activity against Streptococcus pneumoniae S003 assessed as resistant isolates with GyrA85 mutation in quinolone resistance-determining regions; in short: as §2
[46] = tested on: Streptococcus pneumoniae; assay: Antibacterial activity against Streptococcus pneumoniae S004 assessed as resistant isolates with GyrA85 mutation in quinolone resistance-determining regions; in short: as §2
[47] = tested on: Streptococcus pneumoniae; assay: Antibacterial activity against Streptococcus pneumoniae D002 assessed as resistant isolates with GyrA85 mutation in quinolone resistance-determining regions; in short: as §2

Compound: COc1c(N2CCNC(C)C2)c(F)cc2c(=O)c(C(=O)O)cn(C3CC3)c12 (centres undefined) [GATIFLOXACIN]
- MIC [1]: 0.12 µg/mL (≈ 0.32 µM)
- MIC [2]: 0.12 µg/mL (≈ 0.32 µM)
- MIC [3]: 0.25 µg/mL (≈ 0.666 µM)
- MIC [4]: 0.12 µg/mL (≈ 0.32 µM)
- MIC [5]: 0.12 µg/mL (≈ 0.32 µM)
- MIC [6]: 0.25 µg/mL (≈ 0.666 µM)
- MIC [7]: 4 µg/mL (≈ 10.7 µM)
- MIC [8]: 8 µg/mL (≈ 21.3 µM)
- Activity [9]: 0.5 µg/mL
- Activity [10]: 0.5 µg/mL
- Activity [11]: 4 µg/mL
- Activity [12]: 4 µg/mL
- Activity [13]: 8 µg/mL
- Activity [14]: 8 µg/mL
- Activity [15]: 16 µg/mL
- Activity [16]: 16 µg/mL

Compound: O=C(O)c1cn(C2CC2)c2cc(N3CCNCC3)c(F)cc2c1=O [CIPROFLOXACIN]
- MIC [2]: 0.25 µg/mL (≈ 0.754 µM)
- MIC [7]: 32 µg/mL (≈ 96.6 µM)
- MIC [8]: 8 µg/mL (≈ 24.1 µM)
- Activity [9]: 8 µg/mL
- Activity [10]: 8 µg/mL
- Activity [11]: 128 µg/mL
- Activity [12]: 128 µg/mL
- Activity [13]: 64 µg/mL
- Activity [14]: 64 µg/mL
- Activity [15]: 256 µg/mL
- Activity [16]: 256 µg/mL

Compound: C[C@H]1COc2c(N3CCN(C)CC3)c(F)cc3c(=O)c(C(=O)O)cn1c23.C[C@H]1COc2c(N3CCN(C)CC3)c(F)cc3c(=O)c(C(=O)O)cn1c23.O [LEVOFLOXACIN]
- Activity [9]: 2 µg/mL
- Activity [10]: 2 µg/mL
- Activity [11]: 16 µg/mL
- Activity [12]: 16 µg/mL
- Activity [13]: 32 µg/mL
- Activity [14]: 32 µg/mL
- Activity [15]: 128 µg/mL
- Activity [16]: 128 µg/mL

Compound: COc1c(N2C[C@@H]3CCCN[C@@H]3C2)c(F)cc2c(=O)c(C(=O)O)cn(C3CC3)c12 [MOXIFLOXACIN]
- MIC [1]: 0.06 µg/mL (≈ 0.149 µM)
- MIC [2]: 0.06 µg/mL (≈ 0.149 µM)
- MIC [5]: 0.06 µg/mL (≈ 0.149 µM)
- MIC [6]: 0.12 µg/mL (≈ 0.299 µM)
- MIC [7]: 4 µg/mL (≈ 9.96 µM)
- MIC [8]: 4 µg/mL (≈ 9.96 µM)
- Activity [9]: 0.5 µg/mL
- Activity [10]: 0.5 µg/mL
- Activity [13]: 4 µg/mL
- Activity [14]: 4 µg/mL
- Activity [15]: 16 µg/mL
- Activity [16]: 16 µg/mL

Compound: C[C@H]1NCc2cc(-c3ccc4c(=O)c(C(=O)O)cn(C5CC5)c4c3OC(F)F)ccc21 [GARENOXACIN]
- MIC [1]: 0.015 µg/mL (≈ 0.0352 µM)
- MIC [2]: 0.015 µg/mL (≈ 0.0352 µM)
- MIC [3]: 0.03 µg/mL (≈ 0.0704 µM)
- MIC [4]: 0.06 µg/mL (≈ 0.141 µM)
- MIC [5]: 0.06 µg/mL (≈ 0.141 µM)
- MIC [6]: 0.06 µg/mL (≈ 0.141 µM)
- MIC [7]: 0.25 µg/mL (≈ 0.586 µM)
- MIC [8]: 0.5 µg/mL (≈ 1.17 µM)
- MIC [17]: 0.015 µg/mL (≈ 0.0352 µM)
- MIC [18]: 0.015 µg/mL (≈ 0.0352 µM)
- MIC [19]: 0.03 µg/mL (≈ 0.0704 µM)
- MIC [20]: 0.06 µg/mL (≈ 0.141 µM)
- MIC [21]: 0.06 µg/mL (≈ 0.141 µM)
- MIC [22]: 0.06 µg/mL (≈ 0.141 µM)
- MIC [23]: 0.25 µg/mL (≈ 0.586 µM)
- MIC [24]: 0.5 µg/mL (≈ 1.17 µM)
- Activity [25]: 0%
- Activity [26]: 0%
- Activity [27]: 0%
- Activity [28]: 65%
- Activity [29]: 56%
- Activity [30]: 0%
- Activity [31]: 0%
- Activity [32]: 0%
- Activity [33]: 0%
- Activity [34]: 0%
- Activity [35]: 21%
- Activity [36]: 50%
- Activity [37]: 67%
- Activity [38]: 77%
- Activity [39]: 48%
- Activity [40]: 70%
- Activity [41]: 12%
- Activity [42]: 0%
- Activity [43]: 0%
- Activity [44]: 9%
- Activity [45]: 0%
- Activity [46]: 0%
- Activity [47]: 50%
- Activity [9]: 0.12 µg/mL
- Activity [10]: 0.12 µg/mL
- Activity [11]: 1 µg/mL
- Activity [12]: 1 µg/mL
- Activity [13]: 2 µg/mL
- Activity [14]: 2 µg/mL
- Activity [15]: 4 µg/mL
- Activity [16]: 4 µg/mL

Source: ChEMBL document CHEMBL1649531, “In vitro activity of garenoxacin against Streptococcus pneumoniae mutants with characterized resistance mechanisms” (2009)
